# Measurements from ChEMBL document CHEMBL1629654, “Breakthrough Aspergillus fumigatus and Candida albicans double infection during caspofungin treatment: laboratory characteristics and implication for susceptibility testing” (2009).
# Active and inactive are the calls of the source. No cut-off for these calls is given here.
# Key:
# [1] = test system: Candida tropicalis; experiment: Antimicrobial activity against Candida tropicalis after 48 hrs by 50% endpoint M27-A2 method; assay type: functional
# [2] = test system: Meyerozyma guilliermondii; experiment: Antimicrobial activity against Candida guilliermondii after 48 hrs by M27-A method
# [3] = test system: Candida tropicalis; experiment: Antimicrobial activity against Candida tropicalis after 24 hrs by M27-A3 method; assay type: functional
# [4] = test system: Nakaseomyces glabratus; experiment: Antimicrobial activity against Candida glabrata after 48 hrs by 50% endpoint M27-A2 method; assay type: functional
# [5] = test system: Candida albicans; experiment: Antimicrobial activity against Candida albicans isolate R at 1 ug/ml grown on RPMI 1640 medium after 48 hrs by disk diffusion method; assay type: functional
# Method in brief: (§1)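 Disk diffusion on 90-mm RPMI 1640 with 2% glucose agar or on Mueller-Hinton agar. Plates were swabbed in three directions with a yeast suspension of 1–5 × 10^6 cells/ml. Paper disks (6 mm) held 1, 5 or 25 µg drug. Zone diameters were read at 24 and 48 h; values are means of two experiments.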
# [6] = test system: Candida albicans; experiment: Antimicrobial activity against Candida albicans isolate C after 48 hrs by microdilution method; assay type: functional
# Method in brief: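 Broth microdilution in microtiter plates, read spectrophotometrically at 490 nm. MIC taken as the lowest drug dilution giving 50% growth inhibition. C. krusei […] run as control in each run. Read at 24 h and 48 h; trailing growth noted at 48 h.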
# [7] = test system: Candida albicans; experiment: Antimicrobial activity against Candida albicans isolate S at 5 ug/ml grown on RPMI 1640 medium after 24 hrs by disk diffusion method; assay type: functional; method in brief: as §1
# [8] = test system: Candida albicans; experiment: Antimicrobial activity against Candida albicans isolate S at 5 ug/ml grown on Muller-Hinton agar medium after 48 hrs by disk diffusion method; assay type: functional; method in brief: as §1
# [9] = test system: Candida parapsilosis; experiment: Antimicrobial activity against Candida parapsilosis after 48 hrs by M27-A method; details: Lodderomyces parapsilosis
# [10] = test system: Pichia kudriavzevii; experiment: Antimicrobial activity against Candida krusei after 48 hrs by 50% endpoint M27-A2 method; assay type: functional
# [11] = test system: Candida albicans; experiment: Antimicrobial activity against Candida albicans isolate S at 5 ug/ml grown on RPMI 1640 medium after 48 hrs by disk diffusion method; assay type: functional; method in brief: as §1
# [12] = test system: Candida tropicalis; experiment: Antimicrobial activity against Candida tropicalis after 48 hrs
# [13] = test system: Candida parapsilosis; experiment: Antimicrobial activity against Candida parapsilosis after 48 hrs by broth microdilution method; assay type: functional; details: Lodderomyces parapsilosis
# [14] = test system: Nakaseomyces glabratus; experiment: Antimicrobial activity against Candida glabrata after 48 hrs by 80% endpoint M27-A2 method; assay type: functional
# [15] = test system: Candida albicans; experiment: Antimicrobial activity against Candida albicans isolate S at 1 ug/ml grown on RPMI 1640 medium after 48 hrs by disk diffusion method; assay type: functional; method in brief: as §1
# [16] = test system: Candida parapsilosis; experiment: Antimicrobial activity against Candida parapsilosis after 48 hrs by NCCLS microdilution method; assay type: functional; details: Lodderomyces parapsilosis
# [17] = test system: Candida albicans; experiment: Antimicrobial activity against Candida albicans isolate S at 1 ug/ml grown on Muller-Hinton agar medium after 48 hrs by disk diffusion method; assay type: functional; method in brief: as §1
# [18] = test system: Clavispora lusitaniae; experiment: Antimicrobial activity against Candida lusitaniae after 48 hrs
# [19] = test system: Debaryomyces hansenii; experiment: Antimicrobial activity against Candida famata after 24 hrs by M27-A3 method; assay type: functional
# [20] = test system: Candida albicans; experiment: Antimicrobial activity against Candida albicans after 48 hrs by NCCLS microdilution method; assay type: functional
# [21] = test system: Candida albicans; experiment: Antimicrobial activity against Candida albicans after 48 hrs by Etest; assay type: functional
# [22] = test system: Candida albicans; experiment: Antimicrobial activity against Candida albicans isolate R after 48 hrs by Etest; assay type: functional
# Method in brief: (§2)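 Etest on RPMI 1640 agar with 2% glucose, performed according to the manufacturer's recommendations.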
# [23] = test system: Candida albicans; experiment: Antimicrobial activity against Candida albicans isolate S at 1 ug/ml grown on Muller-Hinton agar medium after 24 hrs by disk diffusion method; assay type: functional; method in brief: as §1
# [24] = test system: Nakaseomyces glabratus; experiment: Antimicrobial activity against Candida glabrata after 48 hrs by Etest; assay type: functional
# [25] = test system: Candida albicans; experiment: Antimicrobial activity against Candida albicans isolate R at 5 ug/ml grown on RPMI 1640 medium after 24 hrs by disk diffusion method; assay type: functional; method in brief: as §1
# [26] = test system: Pichia kudriavzevii; experiment: Antimicrobial activity against Candida krusei after 48 hrs by 80% endpoint M27-A2 method; assay type: functional
# [27] = test system: Candida tropicalis; experiment: Antimicrobial activity against Candida tropicalis after 48 hrs by NCCLS microdilution method; assay type: functional
# [28] = test system: Clavispora lusitaniae; experiment: Antimicrobial activity against Candida lusitaniae after 48 hrs by Etest; assay type: functional
# [29] = test system: Candida albicans; experiment: Antimicrobial activity against Candida albicans obtained from tracheal suction of patient 24 days after admission by EUCAST microdilution method; assay type: functional; details: Trachea, 576 h
# Method in brief: (§3)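 EUCAST broth microdilution, plates read spectrophotometrically at 490 nm. MIC is the lowest dilution giving 50% growth inhibition. C. krusei […] control included in each run.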
# [30] = test system: Candida albicans; experiment: Antimicrobial activity against Candida albicans isolate S at 25 ug/ml grown on RPMI 1640 medium after 24 hrs by disk diffusion method; assay type: functional; method in brief: as §1
# [31] = test system: Kluyveromyces marxianus; experiment: Antimicrobial activity against Candida kefyr after 24 hrs by M27-A3 method; assay type: functional
# [32] = test system: Clavispora lusitaniae; experiment: Antimicrobial activity against Candida lusitaniae after 24 hrs by M27-A3 method; assay type: functional
# [33] = test system: Pichia kudriavzevii; experiment: Antimicrobial activity against Candida krusei after 24 hrs by M27-A3 method; assay type: functional
# [34] = test system: Candida albicans; experiment: Antimicrobial activity against Candida albicans after 24 hrs by M27-A3 method; assay type: functional
# [35] = test system: Candida albicans; experiment: Antimicrobial activity against Candida albicans obtained from urine of patient 29 days after admission by EUCAST microdilution method; assay type: functional; details: 696 h; method in brief: as §3
# [36] = test system: Kluyveromyces marxianus; experiment: Antimicrobial activity against Candida kefyr after 48 hrs by 50% endpoint M27-A2 method; assay type: functional
# [37] = test system: Candida albicans; experiment: Antimicrobial activity against Candida albicans isolate S at 25 ug/ml grown on RPMI 1640 medium after 48 hrs by disk diffusion method; assay type: functional; method in brief: as §1
# [38] = test system: Candida albicans; experiment: Antimicrobial activity against Candida albicans isolate R at 1 ug/ml grown on RPMI 1640 medium after 24 hrs by disk diffusion method; assay type: functional; method in brief: as §1
# [39] = test system: Clavispora lusitaniae; experiment: Antimicrobial activity against Candida lusitaniae after 48 hrs by 50% endpoint M27-A2 method; assay type: functional
# [40] = test system: Candida albicans; experiment: Antimicrobial activity against Candida albicans after 48 hrs by broth microdilution method; assay type: functional
# [41] = test system: Nakaseomyces glabratus; experiment: Antimicrobial activity against Candida glabrata after 48 hrs by NCCLS microdilution method; assay type: functional
# [42] = test system: Nakaseomyces glabratus; experiment: Antimicrobial activity against Candida glabrata after 24 hrs by M27-A3 method; assay type: functional
# [43] = test system: Candida parapsilosis; experiment: Antimicrobial activity against Candida parapsilosis after 48 hrs by 50% endpoint M27-A2 method; assay type: functional; details: Lodderomyces parapsilosis
# [44] = test system: Pichia kudriavzevii; experiment: Antimicrobial activity against Candida krusei after 48 hrs by broth microdilution method; assay type: functional
# [45] = test system: Pichia kudriavzevii; experiment: Antimicrobial activity against Candida krusei after 48 hrs by NCCLS microdilution method; assay type: functional
# [46] = test system: Candida albicans; experiment: Antimicrobial activity against Candida albicans isolate R obtained from urine of patient 38 days after admission by Etest; assay type: functional; method in brief: as §2
# [47] = test system: Candida albicans; experiment: Antimicrobial activity against Candida albicans isolate R infected in NMRI mouse assessed as decrease in kidney bacterial burden at 6 mg/kg, ip measured on day 4; assay type: functional, organism-based; set-up: dose 6 mg/kg
# Method in brief: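 NMRI mice (26 to 30 g), seven per group, were infected intravenously on day 0 with 1×10^5 CFU. They received caspofungin ip on days 1 to 3 in 0.5 ml; saline-treated mice served as controls. On day 4 the kidneys were removed and homogenized, and 10-fold dilutions were spot plated. Results are log10 CFU/ml homogenate (detection limit 50 CFU/ml), compared by Mann-Whitney test.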
structure (smiles),measurement,setting,value
CC[C@H](C)C[C@H](C)CCCCCCCCC(=O)N[C@H]1C[C@@H](O)[C@@H](NCCN)NC(=O)[C@@H]2[C@@H](O)CCN2C(=O)[C@H]([C@H](O)CCN)NC(=O)[C@H]([C@H](O)[C@@H](O)c2ccc(O)cc2)NC(=O)[C@@H]2C[C@@H](O)CN2C(=O)[C@H]([C@@H](C)O)NC1=O [CASPOFUNGIN],MIC90,[1],1 µg/mL
same,MIC90,[2],> 8 µg/mL
same,MIC90,[3],0.06 µg/mL
same,MIC90,[4],1 µg/mL
same,inhibition zone (IZ),[5],6.2 mm
same,MIC,[6],≤ 0.06 µg/mL
same,inhibition zone (IZ),[7],20.6 mm
same,inhibition zone (IZ),[8],20.4 mm
same,MIC90,[9],4 µg/mL
same,MIC90,[10],2 µg/mL
same,inhibition zone (IZ),[11],21 mm
same,MIC90,[12],0.5 µg/mL
same,MIC90,[13],2 µg/mL
same,MIC90,[14],1 µg/mL
same,inhibition zone (IZ),[15],10.5 mm
same,MIC90,[16],2 µg/mL
same,inhibition zone (IZ),[17],12.5 mm
same,MIC90,[18],1 µg/mL
same,MIC90,[19],1 µg/mL
same,MIC90,[20],0.5 µg/mL
same,MIC90,[21],0.25 µg/mL
same,MIC,[22],> 32 µg/mL
same,inhibition zone (IZ),[23],12.1 mm
same,MIC90,[24],0.25 µg/mL
same,inhibition zone (IZ),[25],8.6 mm
same,MIC90,[26],2 µg/mL
same,MIC90,[27],0.5 µg/mL
same,MIC90,[28],2 µg/mL
same,MIC,[29],0.25 µg/mL
same,inhibition zone (IZ),[30],25.3 mm
same,MIC90,[31],0.015 µg/mL
same,MIC90,[32],0.25 µg/mL
same,MIC90,[33],0.25 µg/mL
same,MIC90,[34],0.06 µg/mL
same,MIC,[35],0.25 µg/mL
same,MIC90,[36],1 µg/mL
same,inhibition zone (IZ),[37],26.4 mm
same,inhibition zone (IZ),[38],6.2 mm
same,MIC90,[39],2 µg/mL
same,MIC90,[40],0.25 µg/mL
same,MIC90,[41],1 µg/mL
same,MIC90,[42],0.06 µg/mL
same,MIC90,[43],2 µg/mL
same,MIC90,[44],2 µg/mL
same,MIC90,[45],1 µg/mL
same,MIC,[46],> 32 µg/mL
same,Activity,[47],inactive
